# Results from ChEMBL document CHEMBL1121364, “Nucleoside conjugates as potential antitumor agents. 3. Synthesis and antitumor activity of 1-(beta-D-arabinofuranosyl)cytosine conjugates of corticosteroids” (1980).
# Legend:
# [1] = system: L1210; experiment: Antitumor activity in the mice with intraperitoneal implanted L1210 lymphoid leukemia at the dose of 75 mg/kg/day x 5 was determined as mean survival of treated group compared to untreated; 28.5/9.5; assay type: functional, Mus musculus
# [2] = system: L1210; experiment: Antitumor activity in the mice with intraperitoneal implanted L1210 lymphoid leukemia at the dose 50 mg/kg/day x 5 was determined as percentage increase in the life span as compared with control tumor bearers; assay type: functional; conditions: Mus musculus, L1210, ip
# Method in brief: (§1)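 C3D2F1/J female mice (C3H/HeJ female × DBA/2J male), groups of six to eight, average weight 25 g. Inoculated ip with 1 × 10^6 L1210 ascites cells taken from DBA/2Ha donor mice bearing 3-5 day old tumors. Compounds were dissolved in 0.154 N NaOH, neutralized with 0.154 N HCl (final 0.9% NaCl), and given ip daily for 5 days from 24 h post-implant. Median survival T/C; ILS = (T/C − 1) × 100; 30-day survivors counted.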
# [3] = system: L1210; experiment: Antitumor activity in the mice with intraperitoneal implanted L1210 lymphoid leukemia at the dose of 100 mg/kg/day x 5 was determined as median survival of treated group compared to untreated; 16/11
# [4] = system: L1210; experiment: Antitumor activity in mice with intraperitoneal implanted L1210 lymphoid leukemia at the dose 50 mg/kg/day x 5 was determined as weight change (g/mouse) on 8th day; assay type: functional
# Method in brief: (§2)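 C3D2F1/J female mice (C3H/HeJ × DBA/2J), groups of six to eight, average 25 g, inoculated ip with 1 × 10^6 L1210 ascites cells taken from DBA/2Ha donor mice carrying 3-5 day tumors. Compound dissolved in 0.154 N NaOH, then neutralized with 0.154 N HCl to give 0.9% NaCl. Given ip daily for 5 consecutive days starting 24 h after implantation. Body weight change per mouse recorded on day 8.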
# [5] = system: L1210; experiment: Antitumor activity in the mice with intraperitoneal implanted L1210 lymphoid leukemia at the dose 25 mg/kg/day x 5 was determined as percentage increase in the life span as compared with control tumor bearers; assay type: functional; conditions: Mus musculus, L1210, ip
# Method in brief: (§3)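 Female C3D2F1/J mice (C3H/HeJ × DBA/2J), groups of six to eight, average weight 25 g. Each mouse got 1 × 10^6 L1210 ascites cells ip, taken from DBA/2Ha donor mice bearing 3-5 day tumors. Compound was dissolved in 0.154 N NaOH and neutralized with 0.154 N HCl (final 0.9% NaCl). Dosed ip daily ×5, starting 24 h after implant. Recorded body weight change on day 8, survival range, median survival and 30-day survivors. ILS = (T/C − 1) × 100.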
# [6] = system: L1210; experiment: Antitumor activity in mice with intraperitoneal implanted L1210 lymphoid leukemia at the dose 100 mg/kg/day x 5 was determined as weight change (g/mouse) on 8th day; assay type: functional; method in brief: as §2
# [7] = system: L1210; experiment: Antitumor activity in the mice with intraperitoneal implanted L1210 lymphoid leukemia at the dose 75 mg/kg/day x 5 was determined as percentage increase in the life span as compared with control tumor bearers; assay type: functional; conditions: Mus musculus, L1210, ip; method in brief: as §1
# [8] = system: L1210; experiment: Antitumor activity in the mice with intraperitoneal implanted L1210 lymphoid leukemia at the dose 25 mg/kg/day x 5 was determined and number of animals survived on 30 th day were reported; 0/8; assay type: functional, Mus musculus; method in brief: as §3
# [9] = system: L1210; experiment: Antitumor activity in the mice with intraperitoneal implanted L1210 lymphoid leukemia at the dose 9.2 and 13.2 mg/kg/day x 5 was determined and number of animals survived on 30 th day were reported; 0/6; assay type: functional, Mus musculus; method in brief: as §1
# [10] = system: L1210; experiment: Antitumor activity in the mice with intraperitoneal implanted L1210 lymphoid leukemia at the dose 75 mg/kg/day x 5 was determined and number of animals survived on 30 th day were reported; 3/8; assay type: functional, Mus musculus; method in brief: as §1
# [11] = system: L1210; experiment: In Vitro evaluation for the antiproliferative activity by observing the growth inhibition of L1210 lymphoid leukemia cells in culture at 72 hour; assay type: functional, Mus musculus
# Method in brief: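 Growth of L1210 lymphoid leukemia cells in culture measured by Trypan blue exclusion of viable cells after 72 h of drug exposure. ED50 is the concentration giving 50% growth inhibition. In some runs the compound was first preincubated in medium at 37 °C for 24 or 48 h before the assay.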
# [12] = system: L1210; experiment: Antitumor activity in the mice with intraperitoneal implanted L1210 lymphoid leukemia at the dose 18.7 and 26.6 mg/kg/day x 5 was determined and number of animals survived on 30 th day were reported; 0/8; assay type: functional, Mus musculus; method in brief: as §3
# [13] = system: L1210; experiment: Antitumor activity in mice with intraperitoneal implanted L1210 lymphoid leukemia at the dose 75 mg/kg/day x 5 was determined as weight change (g/mouse) on 8th day; assay type: functional; method in brief: as §2
# [14] = system: L1210; experiment: Antitumor activity in the mice with intraperitoneal implanted L1210 lymphoid leukemia at the dose 100 mg/kg/day x 5 was determined as percentage increase in the life span as compared with control tumor bearers; assay type: functional; conditions: Mus musculus, L1210, ip; method in brief: as §3
# [15] = system: L1210; experiment: Antitumor activity in mice with intraperitoneal implanted L1210 lymphoid leukemia at the dose 25 mg/kg/day x 5 was determined as weight change (g/mouse) on 8th day; assay type: functional; method in brief: as §2
# [16] = system: L1210; experiment: Antitumor activity in the mice with intraperitoneal implanted L1210 lymphoid leukemia at the dose of 25 mg/kg/day x 5 was determined as mean survival of treated group compared to untreated; 18/9.5; assay type: functional, Mus musculus; method in brief: as §1
# [17] = system: L1210; experiment: Antitumor activity in the mice with intraperitoneal implanted L1210 lymphoid leukemia at the dose 9.2 and 13.2 mg/kg/day x 5 was determined as Survival time in days; Range is 13-24 days; assay type: functional, Mus musculus; method in brief: as §1
# [18] = system: L1210; experiment: Antitumor activity in the mice with intraperitoneal implanted L1210 lymphoid leukemia at the dose 18.7 and 26.6 mg/kg/day x 5 was determined as percentage increase in the life span as compared with control tumor bearers; assay type: functional, Mus musculus; method in brief: as §3
# [19] = system: L1210; experiment: Antitumor activity in the mice with intraperitoneal implanted L1210 lymphoid leukemia at the dose 50 mg/kg/day x 5 was determined as Survival time in days; Range is 14-23 days; assay type: functional, Mus musculus; method in brief: as §3
# [20] = system: L1210; experiment: Antitumor activity in the mice with intraperitoneal implanted L1210 lymphoid leukemia at the dose 100 mg/kg/day x 5 was determined as Survival time in days; Range is 10-16 days; assay type: functional, Mus musculus; method in brief: as §3
# [21] = system: L1210; experiment: Antitumor activity in the mice with intraperitoneal implanted L1210 lymphoid leukemia at the dose 100 mg/kg/day x 5 was determined and number of animals survived on 30 th day were reported; 0/6; assay type: functional, Mus musculus; method in brief: as §3
# [22] = system: L1210; experiment: Antitumor activity in the mice with intraperitoneal implanted L1210 lymphoid leukemia at the dose 25 mg/kg/day x 5 was determined as Survival time in days; Range is 14-27 days; assay type: functional, Mus musculus; method in brief: as §3
# [23] = system: L1210; experiment: Antitumor activity in the mice with intraperitoneal implanted L1210 lymphoid leukemia at the dose 75 mg/kg/day x 5 was determined as Survival time in days; Range is 18-37 days; assay type: functional, Mus musculus; method in brief: as §1
# [24] = system: L1210; experiment: Antitumor activity in the mice with intraperitoneal implanted L1210 lymphoid leukemia at the dose 9.2 and 13.2 mg/kg/day x 5 was determined as percentage increase in the life span as compared with control tumor bearers; assay type: functional, Mus musculus; method in brief: as §1
# [25] = system: L1210; experiment: Antitumor activity in the mice with intraperitoneal implanted L1210 lymphoid leukemia at the dose of 50 mg/kg/day x 5 was determined as mean survival of treated group compared to untreated; 20.5/8.5; assay type: functional, Mus musculus
# [26] = system: L1210; experiment: Antitumor activity in the mice with intraperitoneal implanted L1210 lymphoid leukemia at the dose 50 mg/kg/day x 5 was determined and number of animals survived on 30 th day were reported; 0/8; assay type: functional, Mus musculus; method in brief: as §3
compound,measurement,setting,value
C[C@]12CCC(=O)C=C1CC[C@@H]1[C@@H]2CC[C@@]2(C)[C@H]1CC[C@]2(O)C(=O)COP(=O)(O)OC[C@H]1O[C@@H](n2ccc(N)nc2=O)[C@@H](O)[C@@H]1O,T/C,[1],28.5
same,ILS at 50 mg/kg/day,[2],141%
same,T/C,[3],16
same,Weight change,[4],-2.5 g mouse-1
same,ILS at 25 mg/kg/day,[5],90%
same,Weight change,[6],-3.82 g mouse-1
same,ILS at 75 mg/kg/day,[7],200%
same,Survivors,[8],0
same,Survivors,[9],0
same,Survivors,[10],3
same,ED 50,[11],80 nM
same,Survivors,[12],0
same,Weight change,[13],0.46 g mouse-1
same,ILS at 100 mg/kg/day,[14],46%
same,Weight change,[15],1.55 g mouse-1
same,T/C,[16],18
same,Survival time,[17],13 days
same,ILS,[18],77%
same,Survival time,[19],14 days
same,Survival time,[20],10 days
same,Survivors,[21],0
same,Survival time,[22],14 days
same,Survival time,[23],18 days
same,ILS,[24],59%
same,T/C,[25],20.5
same,Survivors,[26],0
